The source made the active and inactive calls. The rule behind the calls is not given here.

The inhibition is the change of the read-out against control, counted positive when it falls.

Data set [1] relates to Drosophila. Put plainly: Downregulation of SOD1 transcript expression in Spastin Drosophila (Tubulin/Gal4 RNAi DSpast) neurodegenerative model at 10 uM flies raised in compound-enriched food by real-time PCR analysis. Format: functional. In a few lines: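 Total RNA from 5 third-instar Spastin-RNAi larvae raised on standard or compound-enriched food; Tubulin-Gal4/+ as control line. One-step SYBR RT-qPCR normalised to Rp49 by the 2^−ΔΔCt method. n = 3 experiments; one-way ANOVA, Tukey's test.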
In general terms: Quantitative PCR measures a nucleic acid by following its amplification.

The test system of data set [2] is SH-SY5Y. Put plainly: Antioxidant activity in human SH-SY5Y cells assessed as reduction in intracellular ROS formation at 2.5 uM incubated for 24 hrs followed by incubation with t-BuOOH for 30 mins by H2DCF-DA staining based fluorescence analysis. Type of data set: functional. The conditions noted are these: time 24.5 hrs. In a few lines: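 SH-SY5Y (2×10^4 cells/well) exposed to 2.5 μM for 24 h, loaded with H2DCF-DA 30 min at room temperature, probe removed, then challenged with 50 μM t-BuOOH 30 min at room temperature. Fluorescence ex 485/em 535 nm, expressed as % ROS increase. Three independent experiments; one-way ANOVA with Dunnett's test.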

Data set [3] deals with SH-SY5Y. Nature of the data set: Antioxidant activity in human SH-SY5Y cells assessed as increase in intracellular GSH level at 2.5 uM incubated for 24 hrs by […] fluorescence analysis. Type of data set: functional. In a few lines:
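SH-SY5Y (2×10^4 cells/well) grown 24 h, then exposed to 2.5 μM for 24 h at 37 °C. Fluorescent probe added 30 min at 37 °C; read at ex 355/em 460 nm. GSH (μM) from a GSH standard curve. Mean ± SEM of three experiments; one-way ANOVA with Dunnett's test.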

A short description of data set [4]: Toxicity against Drosophila W1118 assessed as proportion of eclosed-flies at 30 uM measured after 72 hrs.
Data set [5] deals with Microglia. Put plainly: Antiinflammatory activity against Sprague-Dawley rat microglial cells assessed as inhibition of LPS-induced TNF-alpha production at 2.5 uM pretreated with compound for 1 hr followed by LPS stimulation for 24 hrs by ELISA. Type of data set: functional, cell-based. The conditions noted are these: time 25.0 hrs. In a few lines:
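Primary cortical rat microglia in DMSO (≤0.1%) or vehicle for 1 h, then 100 ng/mL LPS for 24 h. TNF-α and IL-1β in culture medium by ELISA against standard curves (pg/mL), expressed as % of LPS-stimulated cultures. Mean ± SEM of 3 independent experiments; one-way ANOVA, Holm-Sidak test.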
(ELISA stands for enzyme-linked immunosorbent assay.)

Data set [6] deals with Microglia. Put plainly: Antiinflammatory activity against Sprague-Dawley rat microglial cells assessed as downregulation of NLRP3 mRNA expression at 2.5 uM pretreated with compound for 1 hr followed by LPS stimulation for 6 hrs by real-time PCR analysis. Type of data set: functional, cell-based. Particulars: time 7.0 hrs. In a few lines: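 Primary cortical microglia (postnatal day 1 rat pups, shaken off mixed glial cultures, ~97% Iba1-positive). Compound (DMSO ≤0.1%) for 1 h, then 100 ng/mL ultra-pure E. coli LPS for 6 h. QIAzol RNA extraction, SuperScript IV reverse transcription, real-time PCR. Mean ± SEM, n = 3 in triplicate; one-way ANOVA, Holm-Sidak test.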

In data set [7] the test system is Drosophila. Nature of the data set: Antioxidant activity in Spastin Drosophila (Tubulin/Gal4 RNAi DSpast) neurodegenerative model assessed as decrease in intracelluar ROS level in brain at 10 uM flies raised in compound-enriched food by DHE staining based fluorescence analysis. Type of data set: functional, organism-based. In a few lines: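 Spastin-RNAi (Tubulin-Gal4 cross, 28 °C) third-instar larvae raised on compound-enriched food, dissected in HL3, stained 30 min with 30 μM DHE, fixed in 4% PFA, DAPI counterstained. Confocal imaging (DHE 580–630 nm); two 2500 μm² ROIs per muscle or two 1900 μm² ROIs per brain, 10–15 larvae per group; DHE/DAPI ratio.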

As for `CCCCn1cc(C/C(C(=O)/C=C/c2ccc(OC)cc2)=C(O)\C=C\c2ccc(OC)cc2)nn1`, the inhibition result in the data set with Drosophila [1] is “Active”. Moreover, the inhibition at 2.5 µM in the data set with SH-SY5Y [2] worked out at 18%. Moreover, the Activity in the data set on SH-SY5Y [3] came out at 40%; in data set [4], 85.461%. Moreover, the result in the data set on Microglia [5], in the data set with Microglia [6] and with Drosophila [7] was Active.

Values taken from ChEMBL document CHEMBL5321214, “Targeting the multifaceted neurotoxicity of Alzheimer's disease by tailored functionalisation of the curcumin scaffold” (Eur J Med Chem, 2023).
